Experimental findings from ChEMBL document CHEMBL3232904, “Discovery of novel quinoline carboxylic acid series as DGAT1 inhibitors” (Bioorg Med Chem Lett, 2014) are described below.

pIC50: −log10 of the molar value.

In data set [1] the test system is Plasma. Description: Metabolic stability in human plasma at 25 degC. Type of data set: ADME, cell-free.
Data set [2] deals with Plasma. Description: Metabolic stability in rat plasma at 25 degC. Type of data set: ADME, cell-free.
For data set [3], the target named is T1, Diacylglycerol O-acyltransferase 1 (Mus musculus, UniProt Q9Z2A7).
T1 sequence (Q9Z2A7 whole entry): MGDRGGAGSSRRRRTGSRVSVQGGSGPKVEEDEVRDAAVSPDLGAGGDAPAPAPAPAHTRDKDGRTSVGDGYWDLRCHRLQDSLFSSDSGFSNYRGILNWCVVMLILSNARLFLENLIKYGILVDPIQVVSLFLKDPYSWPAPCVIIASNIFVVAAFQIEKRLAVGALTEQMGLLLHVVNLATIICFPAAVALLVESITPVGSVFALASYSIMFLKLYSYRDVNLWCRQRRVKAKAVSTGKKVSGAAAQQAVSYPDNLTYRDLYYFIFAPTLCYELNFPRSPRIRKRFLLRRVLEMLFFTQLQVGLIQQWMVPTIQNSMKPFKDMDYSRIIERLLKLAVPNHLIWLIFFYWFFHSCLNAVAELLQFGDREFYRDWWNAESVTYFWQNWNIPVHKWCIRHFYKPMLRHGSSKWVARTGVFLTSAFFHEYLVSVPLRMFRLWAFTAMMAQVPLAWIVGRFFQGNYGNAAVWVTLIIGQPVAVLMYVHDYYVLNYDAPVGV
Description: Inhibition of mouse DGAT1. The procedure, abridged:
(§1)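 IC50 values are the average of at least two independent determinations.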

A short description of data set [4]: AUC in rat at 10 mg/kg, po. Type of data set: ADME, organism-based. More on the design: dose 10 mg/kg, route oral. To be noted: plasma.
In data set [5] the test system is Plasma. Description: Metabolic stability in mouse plasma at 25 degC. Format: ADME, cell-free.
Data set [6] relates to Mus musculus. Description: Reduction of postprandial plasma triglyceride level in C57BL/6J mouse at 3 mg/kg, po administered 15 mins prior to corn oil bolus challenge measured after 2 hrs relative to vehicle-treated control. Type of data set: functional. On the set-up: scale not given: the % may be the effect or the level left. A digest of the protocol: (§2)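 Vehicle is 20% hydroxypropyl-β-cyclodextrin; compound or vehicle is given 15 min before time 0. Mice receive a 0.25 mL corn oil bolus at time 0. Terminal blood is taken by heart puncture at 120 min. Plasma TG is measured by an enzymatic colorimetric kit with absorbance read at 600 nm. Values are the mean ± SEM from eight studies, as % reduction versus vehicle.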

The next data set addresses T2, Cytochrome P450 1A1 (Homo sapiens, UniProt P04798).
T2 sequence (P04798 whole entry): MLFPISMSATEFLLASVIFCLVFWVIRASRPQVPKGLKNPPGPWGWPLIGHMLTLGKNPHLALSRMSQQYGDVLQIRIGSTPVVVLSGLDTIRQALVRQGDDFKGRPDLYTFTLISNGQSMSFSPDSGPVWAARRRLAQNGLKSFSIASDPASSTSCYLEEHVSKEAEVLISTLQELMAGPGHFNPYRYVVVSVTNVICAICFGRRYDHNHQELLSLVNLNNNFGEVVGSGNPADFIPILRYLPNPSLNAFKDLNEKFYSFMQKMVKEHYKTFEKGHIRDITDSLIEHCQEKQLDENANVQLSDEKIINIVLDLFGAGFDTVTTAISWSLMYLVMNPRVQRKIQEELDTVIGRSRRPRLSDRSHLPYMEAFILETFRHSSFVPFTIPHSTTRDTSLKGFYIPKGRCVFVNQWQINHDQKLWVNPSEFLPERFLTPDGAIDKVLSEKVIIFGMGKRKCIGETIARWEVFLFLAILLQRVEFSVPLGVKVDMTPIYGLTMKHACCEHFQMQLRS
Description: Induction of CYP1A1 (unknown origin). Format: ADME.

In data set [7] the test system is Mus musculus. Description: Reduction of plasma triglyceride level in C57BL/6J mouse at 3 mg/kg, po administered 15 mins prior to corn oil bolus challenge measured after 12 hrs relative to vehicle-treated control. Format: functional. On the set-up: scale not given: the % may be the effect or the level left.
The test system of data set [8] is Mus musculus. Description: Reduction of postprandial plasma triglyceride level in C57BL/6J mouse at 1 mg/kg, po administered 15 mins prior to corn oil bolus challenge measured after 2 hrs relative to vehicle-treated control. Type of data set: functional. More on the design: scale not given: the % may be the effect or the level left. A digest of the protocol: as §2

The target of data set [9] is T3, Sterol O-acyltransferase 2 (Homo sapiens, UniProt O75908).
T3 sequence (O75908 whole entry): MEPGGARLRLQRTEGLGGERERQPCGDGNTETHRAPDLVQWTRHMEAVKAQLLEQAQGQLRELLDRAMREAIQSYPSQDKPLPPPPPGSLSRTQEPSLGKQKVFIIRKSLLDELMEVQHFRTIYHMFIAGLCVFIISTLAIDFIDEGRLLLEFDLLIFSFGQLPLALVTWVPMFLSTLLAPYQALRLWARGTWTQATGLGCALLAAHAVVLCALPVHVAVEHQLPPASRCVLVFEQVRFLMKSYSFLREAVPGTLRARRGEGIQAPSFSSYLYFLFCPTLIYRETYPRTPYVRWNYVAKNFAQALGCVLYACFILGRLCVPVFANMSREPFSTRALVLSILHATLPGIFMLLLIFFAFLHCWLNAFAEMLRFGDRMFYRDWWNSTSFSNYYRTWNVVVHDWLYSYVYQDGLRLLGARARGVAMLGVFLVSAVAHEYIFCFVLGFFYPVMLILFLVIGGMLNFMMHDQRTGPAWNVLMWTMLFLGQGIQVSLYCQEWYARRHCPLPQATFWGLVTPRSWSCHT
Description: Inhibition of human ACAT2. A digest of the protocol: as §1

For data set [10], the target named is T4, PXR (nuclear receptor subfamily 1 group I member 2) (Homo sapiens, UniProt O75469).
T4 sequence (O75469 whole entry): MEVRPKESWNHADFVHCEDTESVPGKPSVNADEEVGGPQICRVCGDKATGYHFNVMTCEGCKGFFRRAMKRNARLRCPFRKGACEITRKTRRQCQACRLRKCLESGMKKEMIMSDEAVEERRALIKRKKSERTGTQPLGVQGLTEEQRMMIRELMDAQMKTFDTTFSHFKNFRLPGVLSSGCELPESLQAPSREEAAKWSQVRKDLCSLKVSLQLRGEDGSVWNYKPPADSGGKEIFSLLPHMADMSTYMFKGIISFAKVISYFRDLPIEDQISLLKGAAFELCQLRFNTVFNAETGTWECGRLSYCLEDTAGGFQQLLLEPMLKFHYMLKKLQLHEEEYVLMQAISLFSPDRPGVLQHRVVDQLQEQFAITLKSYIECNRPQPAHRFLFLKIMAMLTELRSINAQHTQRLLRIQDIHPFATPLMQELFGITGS
Description: Activation of PXR (unknown origin) at 10 uM. Format: ADME. To be noted: read-out: FC.

A word on the pIC50: it is the IC50 on a negative log10 scale, so that one unit is a factor of ten. What is called AUC is the area under the concentration-time curve, a measure of exposure. Consider `CC(C)c1cccc(NC(=O)c2ccnc3cc(-c4ccc([C@H]5CC[C@H](CC(=O)O)CC5)cc4)ccc23)c1`, for which the Stability with Plasma [1], in the data set on Plasma [2] and with Plasma [5] was 12 h each time. Also, in [3], the pIC50 was 7.64. The molecule also returned an AUC in data set [4] of 0.03 µM·h. Further, the Activity with Mus musculus [6] is recorded as -76%.
Take `Cc1cc(C(=O)Nc2ccccc2)c2ccc(-c3ccc([C@H]4CC[C@H](CC(=O)O)CC4)cc3)cc2n1`: the Activity entry is reported as “Active” at Cytochrome P450 1A1, -79% with Mus musculus [7], -94% in the data set with Mus musculus [8] and -100% with Mus musculus [6]. The pIC50 is 8.00 in data set [3] and 5.96 in [9]. The same molecule yielded an area under the curve (AUC) in [4] of 79 µM·h. The fold induction at 10 µM in data set [10] was determined as 1.4.
